Bioassay records (PubChem)
GalR3 antagonist = GalR3 antagonists in HEK293 cells, primary screen, cell-based, fluorescence readout; Galanin receptor type 3 (Homo sapiens), O60755; 0.44% of 360,000 active; HEK293 GalR3-CNG cAMP membrane potential fluorescence; galR3 body fused to GalR1 C-terminus; inhibition, % at 3 µM;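 active means inhibition above the screen-wide average plus 3 SD, cut at about 13% in these data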;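 further: forskolin and galanin both at EC90 stimulate the cells; cAMP rise reported by CNG channel membrane potential dye signal; 0% = forskolin plus galanin with DMSO and 100% = forskolin alone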
Target sequence (O60755 1-299 limits assumed): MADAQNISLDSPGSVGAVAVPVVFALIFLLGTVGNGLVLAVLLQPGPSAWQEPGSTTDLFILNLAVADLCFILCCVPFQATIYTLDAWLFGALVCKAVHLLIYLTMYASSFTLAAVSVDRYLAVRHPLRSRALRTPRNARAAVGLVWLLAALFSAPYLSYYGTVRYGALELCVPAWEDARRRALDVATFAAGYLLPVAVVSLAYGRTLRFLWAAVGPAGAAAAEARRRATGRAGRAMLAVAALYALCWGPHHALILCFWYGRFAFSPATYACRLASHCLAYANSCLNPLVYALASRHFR
NR2E3 ag-1 = inhibitors of NR2E3-RetCOR corepressor binding, primary screen, NR2E3 agonist project, biochemical, TR-FRET, GST-NR2E3, biotin-RetCOR | 1536-well | inhibition of corepressor binding, % at 4.78 µM | Photoreceptor-specific nuclear receptor (Homo sapiens), Q9Y5X4 | 0.12% of 320,000 active;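 active means percent inhibition above the cutoff of mean plus 3 SD of all tested compounds, set per screening campaign, cut at about 20% in these data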;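 further: 0% = DMSO wells and 100% = biotin wells as full block of FRET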
Target sequence (Q9Y5X4 whole entry, looked up): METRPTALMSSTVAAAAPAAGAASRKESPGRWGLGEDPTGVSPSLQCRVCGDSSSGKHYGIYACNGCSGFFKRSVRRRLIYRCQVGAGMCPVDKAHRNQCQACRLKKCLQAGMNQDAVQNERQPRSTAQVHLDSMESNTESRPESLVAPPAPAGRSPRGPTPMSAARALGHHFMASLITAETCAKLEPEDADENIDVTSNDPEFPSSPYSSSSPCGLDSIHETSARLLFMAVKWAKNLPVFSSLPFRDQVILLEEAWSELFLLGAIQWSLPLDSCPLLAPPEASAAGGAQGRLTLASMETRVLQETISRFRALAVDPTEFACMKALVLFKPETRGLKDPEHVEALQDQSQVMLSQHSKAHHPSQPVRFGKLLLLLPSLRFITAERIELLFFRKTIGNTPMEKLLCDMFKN
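Test system: GST-NR2E3 and biotin-RetCOR proteins | Quantity: 1.35 nM GST-tagged NR2E3 final | Medium: Tris pH 7.5 | Also added: 7 nM biotin-RetCOR | Dosing: Compound at 4.8 µM, single dose | Timing: 5 h at 4 °C | Detection: Time-resolved FRET | Read-out basis: Percent inhibition | Benchmarks: Biotin wells as high control, 0.6% DMSO wells as low control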
NadD inh = inhibitors of S. aureus NadD, primary screen, biochemical, colorimetric, uHTS; inhibition, % at 20 µM; purified NadD enzyme, colorimetric absorbance read-out; Nicotinate-nucleotide adenylyltransferase NadD (Staphylococcus aureus N315); 0.78% of 360,000 active; AID 602399, 2012; in the data active means inhibition above about 26%
bovine MsrA act = bovine MsrA enzyme activators, primary screen, biochemical, absorbance, HTS; purified bovine MsrA, absorbance read-out; 0.3% of 360,000 active; Methionine sulfoxide reductase A (Bos taurus); activation, % at 10.6 µM; AID 602163, 2012; in the data active means activation above about 7.5%;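 further: 0% = vehicle and 100% = reference activator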
MsrA inh = bovine MsrA enzyme inhibitors, primary screen, biochemical, absorbance, HTS; purified bovine MsrA, absorbance read-out; inhibition, % at 15.5 µM; 0.75% of 360,000 active; AID 651718, 2012; in the data active means inhibition above about 4.5%;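 further: 0% = vehicle wells with enzyme and 100% = reference inhibitor wells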
NR2E3 ag-2 = NR2E3 agonists in two-hybrid cells, primary screen, cell-based, luminescence, CHO-S, Gal4-NCOR/VP16-NR2E3 | Photoreceptor-specific nuclear receptor (Homo sapiens), Q9Y5X4 | luciferase | inhibition of corepressor binding, % at 3.98 µM | 0.35% of 360,000 active;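 active means inhibition above the mean of all tested compounds plus 3 SD, cut at about 70% in these data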;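 further: 0% = DMSO with NR2E3 transfected cells and 100% = cells lacking NR2E3 construct; higher means lower luciferase signal from less NR2E3 corepressor binding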
NadD conf = inhibitors of S. aureus NadD, confirmation, biochemical, colorimetric, single concentration. shares compounds with NadD inh. purified S. aureus NadD, colorimetric enzyme assay. inhibition, % at 20 µM. 13% of 2,000 active. AID 624309, 2012; in the data active means inhibition mostly above about 42%, no sharp cut-off; inactive means mostly below about 42%
The depositor's hits bear a star; nt = not tested or not shown. Compounds with a hit are over-represented: about 2.5% of the library has one in this group of screens.

SMILES | GalR3 antagonist | NR2E3 ag-1 | NadD inh | bovine MsrA act | MsrA inh | NR2E3 ag-2 | NadD conf
CC(C)C[C@H]1CN([C@@H](Cc2ccc(O)cc2)CN2CCC[C@@H]2CN2C(=S)NC[C@@H]2Cc2ccccc2)C(=S)N1CC1CCCCC1 | -3.5 | nt | 21.7 | -1.9 | -0.1 | 15.7 | nt
Cc1ccccc1OCC(=O)Nc1ccccc1N1CCOCC1 | -5.6 | 2.6 | -4.4 | -1.5 | 0.9 | -2.7 | nt
O=C(Nc1ccc(Cl)c(Cl)c1)Nc1ccc(N2CCCC2)c(S(=O)(=O)Nc2ccccc2Cl)c1 | -0.8 | -1.1 | 31.0* | -4.8 | 0.8 | -17.1 | 36.4
N#Cc1ccccc1Sc1ccccc1N | nt | -3.4 | -6.2 | -3.9 | nt | 2.4 | nt
O=C(Nc1nc(-c2ccco2)c(-c2ccco2)s1)c1ccc(F)cc1F | -2.9 | nt | 41.3* | -6.0 | 0.5 | -4.2 | 13.3
COC(=O)c1ccc(CN=C(NS(=O)(=O)c2ccccc2)c2ccccc2)cc1 | -5.5 | nt | -2.8 | -3.5 | -0.1 | 21.8 | nt
CCOC(=O)[C@]12CCCC=C1N(CCC1=CCCCC1)C(=O)[C@H](CC(=O)NCCC(C)C)C2 | -2.5 | nt | nt | nt | -0.7 | nt | nt
Cc1nc(S/C(=C\c2ccc(-c3ccc(C(=O)O)c(Cl)c3)o2)C(=O)O)n[nH]1 | 3.4 | nt | -4.8 | -3.2 | 2.0 | -3.2 | nt
CC(C)C[C@H]1CN([C@@H](Cc2ccc(O)cc2)CN2CCC[C@@H]2CN2C(=O)C(=O)NC[C@@H]2Cc2ccccc2)C(=O)C(=O)N1CC1CCCCCC1 | -4.9 | nt | 29.1 | -2.3 | 0.3 | -16.2 | nt
O=[N+]([O-])c1ccc(Nc2nc(N/N=C/c3cccc(F)c3)nc(N3CCCC3)n2)cc1 | 1.2 | -1.1 | 38.3* | -2.6 | 1.3 | -23.0 | -3.0
CCOc1ccc2nc(NC(=O)c3cccc(-c4cc5ccccc5oc4=O)c3)sc2c1 | -4.8 | -1.6 | 38.8* | -1.1 | -0.2 | -37.7 | 4.7
COc1cccc(C(=O)NCCS(=O)(=O)NC(C)CCc2ccccc2)c1 (stereo not given) | -2.8 | -1.6 | -7.2 | -2.3 | 0.7 | 23.1 | nt
N#Cc1cccnc1N1CCN(C(=O)c2cccc3c2C(=O)c2ccc(-c4ccc(F)cc4OCc4ccccc4)cc2S3(=O)=O)CC1 | -3.2 | nt | 31.4* | -1.8 | 0.1 | -32.6 | 0.5
NC(=O)[C@H]1CC2(CC(c3cccc(NC(=O)COc4ccc(Cl)cc4)c3)=NO2)CN1C(=O)C(c1ccccc1)c1ccccc1 (stereo not given in full) | -1.9 | 1.7 | 32.9* | -2.0 | -0.3 | 6.5 | 32.9
O=C(COC(=O)c1ccc(O)cc1O)NC1CCS(=O)(=O)C1 (stereo not given) | -1.5 | -4.4 | -1.1 | 1.2 | 0.8 | -13.7 | nt
Cc1cc(OCC(=O)NCCN2CCOCC2)ccc1Br | -1.7 | 0.8 | 1.9 | -0.3 | 1.0 | -22.6 | nt
CC1CCc2c(sc3nc(CN4CCOCC4)nc(N4CCc5ccccc5C4)c23)C1 (stereo not given) | -10.8 | 1.7 | 36.8* | 1.9 | -0.3 | -29.8 | 18.2
C[C@H](CO)N1C[C@H](C)[C@@H](CN(C)Cc2ccncc2)OCCCC[C@H](C)Oc2ccc(NC(=O)CCCN(C)C)cc2C1=O | -3.4 | nt | 54.4* | -4.3 | 1.3 | 3.5 | 26.9
CCCSc1nnc(NC(=O)c2sc3nc(-c4cccs4)ccc3c2N)s1 | -0.5 | 2.9 | 36.5* | 1.8 | 3.2 | -59.4 | 10.2
Cc1cc(CNC(=O)c2cccc3c2C(=O)c2ccc(-c4ccc(F)cc4OCc4ccccc4)cc2S3(=O)=O)c(C(F)(F)F)o1 | -4.6 | nt | 51.9* | -4.5 | 2.2 | -27.0 | 38.9
C#CCCc1cocc1/C=[N+](\[O-])c1ccc(C(=O)OCC)cc1 | 5.3 | 4.2 | 42.0* | -10.5 | 1.2 | -20.1 | 31.0
CCN1CCN(Cc2ccc(NC(=O)c3cc(NC(=O)c4ccno4)cc(OC)c3)cc2C(F)(F)F)CC1 | -6.9 | 0.1 | -3.3 | -1.6 | -0.9 | -7.5 | nt
CNC[C@H](O)c1cccc(O)c1 | nt | 0.0 | 1.8 | -4.5 | 0.6 | 1.2 | nt
O=C(COc1ccc2ccccc2c1)NNC(=O)Cc1ccccc1 | -4.3 | -104.4 | -0.5 | 0.1 | 0.4 | -19.6 | nt
CCc1cccc2cc3c(N)c(C(=O)Nc4ccc(S(=O)(=O)N5CCCC5)cc4)sc3nc12 | 4.9 | 6.9 | 44.1* | -5.3 | 0.5 | -0.7 | 16.3
SMILES | GalR3 antagonist | NR2E3 ag-1 | NadD inh | bovine MsrA act | MsrA inh | NR2E3 ag-2 | NadD conf
CC1CCN(C(=O)COC(=O)c2ccc3ccccc3n2)CC1 | -6.4 | nt | -4.2 | -2.5 | 0.5 | 12.9 | nt
Oc1ccc(C[C@H]2CN([C@@H](Cc3ccccc3)CN3CCCC3CN3C(=S)NC[C@@H]3Cc3ccccc3)C(=S)N2CC2CCCCC2)cc1 (stereo not given in full) | -5.6 | nt | 42.6* | -2.7 | -1.1 | -6.3 | 4.2
Cc1cccc(S(=O)(=O)c2c(N)n(/N=C/c3ccco3)c3nc4ccccc4nc23)c1 | -4.1 | 2.6 | 41.5* | -1.8 | 0.4 | 9.5 | 11.3
COc1cccc(CNS(=O)(=O)c2ccc3c(c2)CCN3C(=O)C2CC2)c1 | -5.3 | -1.2 | -4.2 | -3.2 | 0.3 | -2.9 | nt
CC(C)C[C@@H](CN1CCCC1CN1C(=S)NC[C@@H]1Cc1ccc(O)cc1)N1C[C@H](Cc2ccc(O)cc2)N(CC2CCCCC2)C1=S (stereo not given in full) | -2.0 | nt | 54.3* | -2.4 | -0.5 | -35.6 | 29.6
Nc1c(S(=O)(=O)c2ccccc2)c2nc3ccccc3nc2n1/N=C/c1ccco1 | -6.9 | 0.4 | 37.1* | 3.0 | 1.7 | -3.4 | 4.5
